Experimental data published in ChEMBL document CHEMBL5058577, “EUbOPEN Chemogenomics Library 2 (Multiplex)” (2022).
Non-standard residues stand in square brackets, D forms with d. Residues, ends and D or L forms follow the SMILES beside them.

Tested on: Fibroblast
Test: Multiplex assay against human fibroblast
Type: toxicity, cell-based
How it was run: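 Four dyes were applied at seeding to live cells: Hoechst33342, BioTracker Green Microtubule Cytoskeleton Dye, MitoTracker Red and Annexin V Alexa Fluor 680. Imaging after compound addition used a CQ1 microscope at 37°C and 5% CO2. CellPathfinder machine-learning gating then sorted cells into Hoechst high-intensity objects or normal cells, normal cells into healthy, pyknosed or fragmented nuclei, and pyknosed cells into mitotic or apoptotic, with tubulin, mitochondrial-mass and membrane-permeability phenotypes given as per cents of healthy-nucleus cells.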

[1] = 12 h, 1 µM, compound concentration 1 uM, replicate 1
[2] = 12 h, 1 µM, compound concentration 1 uM, replicate 2
[3] = 12 h, 10 µM, compound concentration 10 uM, replicate 1
[4] = 12 h, 10 µM, compound concentration 10 uM, replicate 2
[5] = 24 h, 1 µM, compound concentration 1 uM, replicate 1
[6] = 24 h, 1 µM, compound concentration 1 uM, replicate 2
[7] = 24 h, 10 µM, compound concentration 10 uM, replicate 1
[8] = 24 h, 10 µM, compound concentration 10 uM, replicate 2
[9] = 48 h, 1 µM, compound concentration 1 uM, replicate 1
[10] = 48 h, 1 µM, compound concentration 1 uM, replicate 2
[11] = 48 h, 10 µM, compound concentration 10 uM, replicate 1
[12] = 48 h, 10 µM, compound concentration 10 uM, replicate 2

CC(C)C[C@@H]1NC(=O)[C@@H](C(C)C)NC(=O)[C@@H]2CCCN2C(=O)[C@@H](CC(=O)O)NC(=O)[C@@H](Cc2c[nH]c3ccccc23)NC1=O [BQ-123] (cyclo(L[dW][dD]P[dV]))
Population Apoptotic (%) [1]: 57%
Population Fragmented Nuclei (%) [1]: 18%
Population Healthy Nuclei (%) [1]: 68%
Population Hoechst High Intensity Objects (%) [1]: 0%
Population Membrane Permeable-Phenotype (%) [1]: 1%
Population Mitochondria Different-Phenotype (%) [1]: 11%
Population Mitotic Cells (%) [1]: 42%
Population Normal (%) [1]: 100%
Population Pyknosed Nuclei (%) [1]: 13%
Population Tubulin-Different-Phenotype (%) [1]: 31%
Total Cell Count [1]: 105
Population Apoptotic (%) [2]: 21%
Population Fragmented Nuclei (%) [2]: 22%
Population Healthy Nuclei (%) [2]: 58%
Population Hoechst High Intensity Objects (%) [2]: 3%
Population Membrane Permeable-Phenotype (%) [2]: 5%
Population Mitochondria Different-Phenotype (%) [2]: 2%
Population Mitotic Cells (%) [2]: 78%
Population Normal (%) [2]: 96%
Population Pyknosed Nuclei (%) [2]: 18%
Total Cell Count [2]: 157
Population Apoptotic (%) [3]: 48%
Population Fragmented Nuclei (%) [3]: 15%
Population Healthy Nuclei (%) [3]: 65%
Population Hoechst High Intensity Objects (%) [3]: 2%
Population Membrane Permeable-Phenotype (%) [3]: 0%
Population Mitochondria Different-Phenotype (%) [3]: 9%
Population Mitotic Cells (%) [3]: 52%
Population Normal (%) [3]: 97%
Population Pyknosed Nuclei (%) [3]: 18%
Population Tubulin-Different-Phenotype (%) [3]: 33%
Total Cell Count [3]: 136
Population Apoptotic (%) [4]: 33%
Population Fragmented Nuclei (%) [4]: 30%
Population Healthy Nuclei (%) [4]: 48%
Population Membrane Permeable-Phenotype (%) [4]: 4%
Population Mitochondria Different-Phenotype (%) [4]: 3%
Population Mitotic Cells (%) [4]: 66%
Population Pyknosed Nuclei (%) [4]: 20%
Population Tubulin-Different-Phenotype (%) [4]: 46%
Total Cell Count [4]: 134
Population Apoptotic (%) [5]: 53%
Population Fragmented Nuclei (%) [5]: 19%
Population Healthy Nuclei (%) [5]: 66%
Population Hoechst High Intensity Objects (%) [5]: 1%
Population Membrane Permeable-Phenotype (%) [5]: 0%
Population Mitochondria Different-Phenotype (%) [5]: 5%
Population Mitotic Cells (%) [5]: 46%
Population Normal (%) [5]: 98%
Population Pyknosed Nuclei (%) [5]: 14%
Population Tubulin-Different-Phenotype (%) [5]: 24%
Total Cell Count [5]: 107
Population Apoptotic (%) [6]: 24%
Population Fragmented Nuclei (%) [6]: 23%
Population Healthy Nuclei (%) [6]: 57%
Population Hoechst High Intensity Objects (%) [6]: 6%
Population Membrane Permeable-Phenotype (%) [6]: 3%
Population Mitochondria Different-Phenotype (%) [6]: 3%
Population Mitotic Cells (%) [6]: 75%
Population Normal (%) [6]: 93%
Population Pyknosed Nuclei (%) [6]: 18%
Population Tubulin-Different-Phenotype (%) [6]: 25%
Total Cell Count [6]: 166
Population Apoptotic (%) [7]: 50%
Population Fragmented Nuclei (%) [7]: 19%
Population Healthy Nuclei (%) [7]: 64%
Population Hoechst High Intensity Objects (%) [7]: 8%
Population Membrane Permeable-Phenotype (%) [7]: 1%
Population Mitochondria Different-Phenotype (%) [7]: 5%
Population Mitotic Cells (%) [7]: 50%
Population Normal (%) [7]: 91%
Population Pyknosed Nuclei (%) [7]: 15%
Population Tubulin-Different-Phenotype (%) [7]: 32%
Total Cell Count [7]: 123
Population Apoptotic (%) [8]: 29%
Population Fragmented Nuclei (%) [8]: 27%
Population Healthy Nuclei (%) [8]: 50%
Population Hoechst High Intensity Objects (%) [8]: 0%
Population Membrane Permeable-Phenotype (%) [8]: 11%
Population Mitochondria Different-Phenotype (%) [8]: 3%
Population Mitotic Cells (%) [8]: 70%
Population Normal (%) [8]: 99%
Population Pyknosed Nuclei (%) [8]: 22%
Population Tubulin-Different-Phenotype (%) [8]: 50%
Population Apoptotic (%) [9]: 50%
Population Fragmented Nuclei (%) [9]: 18%
Population Healthy Nuclei (%) [9]: 70%
Population Hoechst High Intensity Objects (%) [9]: 3%
Population Membrane Permeable-Phenotype (%) [9]: 0%
Population Mitochondria Different-Phenotype (%) [9]: 12%
Population Mitotic Cells (%) [9]: 50%
Population Normal (%) [9]: 96%
Population Pyknosed Nuclei (%) [9]: 11%
Population Tubulin-Different-Phenotype (%) [9]: 25%
Total Cell Count [9]: 109
Population Apoptotic (%) [10]: 52%
Population Fragmented Nuclei (%) [10]: 28%
Population Healthy Nuclei (%) [10]: 56%
Population Hoechst High Intensity Objects (%) [10]: 4%
Population Membrane Permeable-Phenotype (%) [10]: 2%
Population Mitochondria Different-Phenotype (%) [10]: 4%
Population Mitotic Cells (%) [10]: 48%
Population Normal (%) [10]: 95%
Population Pyknosed Nuclei (%) [10]: 15%
Population Tubulin-Different-Phenotype (%) [10]: 39%
Total Cell Count [10]: 172
Population Apoptotic (%) [11]: 70%
Population Fragmented Nuclei (%) [11]: 26%
Population Healthy Nuclei (%) [11]: 59%
Population Hoechst High Intensity Objects (%) [11]: 5%
Population Membrane Permeable-Phenotype (%) [11]: 1%
Population Mitochondria Different-Phenotype (%) [11]: 5%
Population Mitotic Cells (%) [11]: 29%
Population Normal (%) [11]: 94%
Population Pyknosed Nuclei (%) [11]: 13%
Population Tubulin-Different-Phenotype (%) [11]: 38%
Total Cell Count [11]: 129
Population Apoptotic (%) [12]: 46%
Population Fragmented Nuclei (%) [12]: 45%
Population Healthy Nuclei (%) [12]: 42%
Population Hoechst High Intensity Objects (%) [12]: 6%
Population Membrane Permeable-Phenotype (%) [12]: 9%
Population Mitochondria Different-Phenotype (%) [12]: 3%
Population Mitotic Cells (%) [12]: 53%
Population Normal (%) [12]: 93%
Population Pyknosed Nuclei (%) [12]: 12%
Population Tubulin-Different-Phenotype (%) [12]: 51%
Total Cell Count [12]: 130
